Columns and labels:
Dipeptidyl peptidase 4 = Dipeptidyl peptidase 4 (Homo sapiens, UniProt P27487); assay: Inhibition of DPP4 in human plasma assessed as formation of 7-amino-4-methylcoumarin from glycyl-L-proline 4-methylcoumaryl-7-amide by fluorescence assay
Dipeptidyl peptidase 2 = Dipeptidyl peptidase 2 (Homo sapiens, UniProt Q9UHL4); assay: Inhibition of DPP2
Dipeptidyl peptidase 8 = Dipeptidyl peptidase 8 (Homo sapiens, UniProt Q6V1X1); assay: Inhibition of DPP8
[1] = molecular target: T1, Muscarinic acetylcholine receptor M4 (Homo sapiens, UniProt P08173); assay: Binding affinity to muscarinic receptor 4
T1 sequence (P08173 whole entry): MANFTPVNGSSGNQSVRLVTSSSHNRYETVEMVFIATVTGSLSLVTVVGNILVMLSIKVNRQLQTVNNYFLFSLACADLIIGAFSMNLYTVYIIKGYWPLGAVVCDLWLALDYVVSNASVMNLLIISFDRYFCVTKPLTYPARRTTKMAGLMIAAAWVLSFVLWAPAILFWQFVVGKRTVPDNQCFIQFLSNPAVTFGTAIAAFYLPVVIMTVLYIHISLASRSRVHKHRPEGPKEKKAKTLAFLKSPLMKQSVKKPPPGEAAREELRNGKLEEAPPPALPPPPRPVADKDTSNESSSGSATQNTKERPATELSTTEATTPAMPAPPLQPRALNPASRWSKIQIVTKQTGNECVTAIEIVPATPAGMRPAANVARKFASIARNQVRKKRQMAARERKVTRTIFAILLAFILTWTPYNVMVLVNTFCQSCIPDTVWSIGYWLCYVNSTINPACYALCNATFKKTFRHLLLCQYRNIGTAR

Cytochrome P450 1A2 = molecular target: T2, Cytochrome P450 1A2 (Homo sapiens, UniProt P05177); assay: Inhibition of CYP1A2; format: ADME
T2 sequence (P05177 whole entry): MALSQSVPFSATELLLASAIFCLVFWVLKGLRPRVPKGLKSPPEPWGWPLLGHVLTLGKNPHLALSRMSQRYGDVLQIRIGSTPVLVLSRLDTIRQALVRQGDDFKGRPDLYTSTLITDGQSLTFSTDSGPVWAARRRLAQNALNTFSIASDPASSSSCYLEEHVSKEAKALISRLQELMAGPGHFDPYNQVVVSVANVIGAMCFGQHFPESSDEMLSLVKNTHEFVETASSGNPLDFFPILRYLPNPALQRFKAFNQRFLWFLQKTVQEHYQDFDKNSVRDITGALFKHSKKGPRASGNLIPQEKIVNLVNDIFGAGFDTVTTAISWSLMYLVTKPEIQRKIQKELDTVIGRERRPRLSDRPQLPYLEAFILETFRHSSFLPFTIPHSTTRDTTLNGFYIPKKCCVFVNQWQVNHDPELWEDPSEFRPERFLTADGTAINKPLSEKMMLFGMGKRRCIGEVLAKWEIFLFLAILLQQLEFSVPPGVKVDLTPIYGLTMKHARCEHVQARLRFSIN

Cytochrome P450 2A6 = molecular target: T3, Cytochrome P450 2A6 (Homo sapiens, UniProt P11509); assay: Inhibition of CYP2A6; format: ADME
T3 sequence (P11509 whole entry): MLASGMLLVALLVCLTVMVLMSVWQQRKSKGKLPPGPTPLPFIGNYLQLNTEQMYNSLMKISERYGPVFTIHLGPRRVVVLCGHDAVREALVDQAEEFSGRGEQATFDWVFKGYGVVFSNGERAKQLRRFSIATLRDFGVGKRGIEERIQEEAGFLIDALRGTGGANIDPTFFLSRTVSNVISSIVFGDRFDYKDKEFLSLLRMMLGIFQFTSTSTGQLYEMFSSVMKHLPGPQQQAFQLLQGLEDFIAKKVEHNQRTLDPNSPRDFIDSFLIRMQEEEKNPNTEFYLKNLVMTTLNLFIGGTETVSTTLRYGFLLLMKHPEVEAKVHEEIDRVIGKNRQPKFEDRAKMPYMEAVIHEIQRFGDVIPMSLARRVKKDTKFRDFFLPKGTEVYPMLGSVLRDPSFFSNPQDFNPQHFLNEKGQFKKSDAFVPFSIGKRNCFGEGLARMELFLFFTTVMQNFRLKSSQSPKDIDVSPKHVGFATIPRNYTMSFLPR

Cytochrome P450 2C8 = molecular target: T4, Cytochrome P450 2C8 (Homo sapiens, UniProt P10632); assay: Inhibition of CYP2C8; format: ADME
T4 sequence (P10632 whole entry): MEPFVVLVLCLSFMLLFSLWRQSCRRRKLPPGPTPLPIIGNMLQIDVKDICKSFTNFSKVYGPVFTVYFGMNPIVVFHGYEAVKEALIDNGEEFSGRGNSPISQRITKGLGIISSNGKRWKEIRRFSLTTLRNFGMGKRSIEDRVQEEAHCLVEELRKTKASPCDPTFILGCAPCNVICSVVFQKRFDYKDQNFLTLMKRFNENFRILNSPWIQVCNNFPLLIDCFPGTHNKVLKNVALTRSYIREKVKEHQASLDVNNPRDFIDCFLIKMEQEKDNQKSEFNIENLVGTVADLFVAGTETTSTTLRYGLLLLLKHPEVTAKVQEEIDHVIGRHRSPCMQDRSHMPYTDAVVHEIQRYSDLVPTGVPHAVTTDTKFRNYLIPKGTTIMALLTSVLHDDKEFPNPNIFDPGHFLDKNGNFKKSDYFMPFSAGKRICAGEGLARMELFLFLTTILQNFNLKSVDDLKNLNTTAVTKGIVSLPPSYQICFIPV

Cytochrome P450 3A4 = Cytochrome P450 3A4 (Homo sapiens, UniProt P08684); assay: Inhibition of CYP3A4; format: ADME
Cytochrome P450 3A4, sequence (P08684 whole entry): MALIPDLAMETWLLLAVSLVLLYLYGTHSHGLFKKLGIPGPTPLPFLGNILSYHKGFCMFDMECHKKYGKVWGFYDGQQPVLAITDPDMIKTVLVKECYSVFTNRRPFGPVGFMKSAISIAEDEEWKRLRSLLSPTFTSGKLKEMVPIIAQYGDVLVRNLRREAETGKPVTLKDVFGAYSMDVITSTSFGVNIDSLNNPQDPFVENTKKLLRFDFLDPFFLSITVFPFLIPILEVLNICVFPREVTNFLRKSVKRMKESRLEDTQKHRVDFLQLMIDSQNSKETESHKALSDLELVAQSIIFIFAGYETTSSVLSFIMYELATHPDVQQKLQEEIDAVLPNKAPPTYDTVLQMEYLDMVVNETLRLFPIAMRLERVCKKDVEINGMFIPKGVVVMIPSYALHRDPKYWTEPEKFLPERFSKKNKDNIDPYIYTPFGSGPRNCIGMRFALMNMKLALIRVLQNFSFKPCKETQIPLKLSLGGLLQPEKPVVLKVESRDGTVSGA

Cytochrome P450 2D6 = Cytochrome P450 2D6 (Homo sapiens, UniProt P10635); assay: Inhibition of CYP2D6; format: ADME
Cytochrome P450 2D6, sequence (P10635 whole entry): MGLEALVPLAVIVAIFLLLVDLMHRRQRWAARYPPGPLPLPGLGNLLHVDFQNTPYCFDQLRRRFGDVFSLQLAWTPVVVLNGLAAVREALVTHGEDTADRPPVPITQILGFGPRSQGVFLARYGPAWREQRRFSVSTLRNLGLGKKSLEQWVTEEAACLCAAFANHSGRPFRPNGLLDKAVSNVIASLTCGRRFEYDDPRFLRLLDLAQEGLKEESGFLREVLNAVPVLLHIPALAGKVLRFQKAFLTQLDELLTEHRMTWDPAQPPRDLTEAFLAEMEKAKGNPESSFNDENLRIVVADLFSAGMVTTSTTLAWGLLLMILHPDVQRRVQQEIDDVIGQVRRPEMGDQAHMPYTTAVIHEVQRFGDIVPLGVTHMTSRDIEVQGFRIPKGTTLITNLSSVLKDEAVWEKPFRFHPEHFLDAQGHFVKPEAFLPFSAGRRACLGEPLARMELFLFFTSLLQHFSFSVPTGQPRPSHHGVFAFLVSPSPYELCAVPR

[2] = Clearance in rat at 1 mg/kg, iv; format: ADME, organism-based; parameters: dose 1 mg/kg, route intravenous; details: in vivo
[3] = Volume of distribution at steady state in rat at 1 mg/kg, iv; format: ADME, organism-based; parameters: dose 1 mg/kg, route intravenous; details: in vivo, read-out: Vdss
[4] = Half life in rat at 3 mg/kg, po; format: ADME, organism-based; parameters: dose 3 mg/kg, route oral; details: in vivo
[5] = Half life in dog at 1 mg/kg, iv; format: ADME, organism-based, Canis lupus familiaris; parameters: dose 1 mg/kg, route intravenous; details: in vivo
[6] = Cmax in dog at 3 mg/kg, po; format: ADME, organism-based, Canis lupus familiaris; parameters: dose 3 mg/kg, route oral; details: in vivo
[7] = Half life in dog at 3 mg/kg, po; format: ADME, organism-based, Canis lupus familiaris; parameters: dose 3 mg/kg, route oral; details: in vivo
[8] = Oral bioavailability in dog at 3 mg/kg, po; format: ADME, organism-based, Canis lupus familiaris; details: in vivo
[9] = Clearance in monkey at 1 mg/kg, iv; format: ADME, organism-based, Macaca mulatta; parameters: dose 1 mg/kg, route intravenous; details: rhesus monkey, in vivo
[10] = Half life in monkey at 1 mg/kg, iv; format: ADME, organism-based, Macaca mulatta; parameters: dose 1 mg/kg, route intravenous; details: rhesus monkey, in vivo
[11] = Cmax in monkey at 3 mg/kg, po; format: ADME, organism-based, Macaca mulatta; parameters: dose 3 mg/kg, route oral; details: rhesus monkey, in vivo
[12] = Oral bioavailability in monkey at 3 mg/kg, po; format: ADME, organism-based, Macaca mulatta; details: rhesus monkey, in vivo
[13] = Plasma protein binding in rat; format: ADME, cell-free; details: read-out: PPB (converted)
[14] = Plasma protein binding in dog; format: ADME, cell-free, Canis lupus familiaris; details: read-out: PPB (converted)
[15] = Plasma protein binding in monkey; format: ADME, cell-free, Macaca mulatta; details: rhesus monkey, read-out: PPB (converted)
[16] = Plasma protein binding in human; format: ADME, cell-free; details: read-out: PPB (converted)
[17] = Cmax in Zucker fatty rat at 3 mg/kg, po after 3 hrs; format: ADME, organism-based; parameters: dose 3 mg/kg, route oral; details: in vivo
[18] = Solubility of the compound in buffered water at pH 1.2 to 6.8; format: physicochemical
In short: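 Free amine form dissolved in buffered water at pH 1.2, 5.5 and 6.8.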

[19] = Toxicity in rat assessed as organ toxicity after 2 weeks repeated dosage; format: organism-based; details: in vivo
In short: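 2-week repeated-dose toxicity study; rats n = 5 per sex, monkeys n = 1 per sex.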

Dipeptidyl peptidase 4, sequence (P27487 whole entry): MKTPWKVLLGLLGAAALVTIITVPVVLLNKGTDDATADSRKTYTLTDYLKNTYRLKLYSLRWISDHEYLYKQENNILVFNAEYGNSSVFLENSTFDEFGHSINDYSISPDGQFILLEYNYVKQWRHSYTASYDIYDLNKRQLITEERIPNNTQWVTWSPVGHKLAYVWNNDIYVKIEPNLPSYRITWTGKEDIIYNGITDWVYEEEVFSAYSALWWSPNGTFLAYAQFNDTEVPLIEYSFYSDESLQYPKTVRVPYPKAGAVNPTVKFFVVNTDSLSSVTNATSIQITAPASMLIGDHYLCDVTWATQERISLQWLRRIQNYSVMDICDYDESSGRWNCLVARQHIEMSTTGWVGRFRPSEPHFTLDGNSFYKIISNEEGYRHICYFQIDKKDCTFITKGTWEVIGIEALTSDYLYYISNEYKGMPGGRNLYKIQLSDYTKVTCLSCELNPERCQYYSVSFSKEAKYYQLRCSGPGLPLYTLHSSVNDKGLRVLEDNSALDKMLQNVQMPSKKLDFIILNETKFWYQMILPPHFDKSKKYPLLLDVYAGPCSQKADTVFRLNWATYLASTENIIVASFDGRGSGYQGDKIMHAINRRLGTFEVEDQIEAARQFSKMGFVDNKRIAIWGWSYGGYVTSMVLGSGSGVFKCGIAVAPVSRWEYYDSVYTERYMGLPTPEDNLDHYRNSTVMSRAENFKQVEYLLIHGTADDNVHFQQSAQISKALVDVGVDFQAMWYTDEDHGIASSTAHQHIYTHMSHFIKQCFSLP
Dipeptidyl peptidase 8, sequence (Q6V1X1 whole entry): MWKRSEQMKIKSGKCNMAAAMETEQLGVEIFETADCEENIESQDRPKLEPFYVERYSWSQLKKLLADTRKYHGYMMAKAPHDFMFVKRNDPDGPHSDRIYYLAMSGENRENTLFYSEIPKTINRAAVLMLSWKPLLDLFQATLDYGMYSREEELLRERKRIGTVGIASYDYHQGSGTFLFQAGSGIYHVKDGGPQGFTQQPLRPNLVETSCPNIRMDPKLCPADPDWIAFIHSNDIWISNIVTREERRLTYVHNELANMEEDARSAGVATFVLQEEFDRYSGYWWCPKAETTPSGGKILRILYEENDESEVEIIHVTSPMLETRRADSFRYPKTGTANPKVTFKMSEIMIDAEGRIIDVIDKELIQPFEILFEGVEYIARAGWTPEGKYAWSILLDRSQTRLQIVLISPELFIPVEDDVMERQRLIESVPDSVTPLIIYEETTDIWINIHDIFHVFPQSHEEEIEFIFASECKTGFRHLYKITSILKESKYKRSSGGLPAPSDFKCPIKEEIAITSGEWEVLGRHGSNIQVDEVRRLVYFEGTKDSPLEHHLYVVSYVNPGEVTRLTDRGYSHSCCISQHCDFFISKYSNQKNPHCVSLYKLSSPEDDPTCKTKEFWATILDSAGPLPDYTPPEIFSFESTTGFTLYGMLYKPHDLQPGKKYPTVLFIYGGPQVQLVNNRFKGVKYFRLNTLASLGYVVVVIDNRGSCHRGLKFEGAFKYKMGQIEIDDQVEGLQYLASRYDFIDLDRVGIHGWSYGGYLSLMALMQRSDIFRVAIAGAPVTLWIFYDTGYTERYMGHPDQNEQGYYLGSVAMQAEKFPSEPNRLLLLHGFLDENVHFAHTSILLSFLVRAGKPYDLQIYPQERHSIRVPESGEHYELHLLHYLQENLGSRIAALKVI

IC50 (Dipeptidyl peptidase 4): 1.1 nM
IC50 (Dipeptidyl peptidase 2): > 50 µM
IC50 (Dipeptidyl peptidase 8): > 50 µM
IC50 [1]: > 10 µM
IC50 (Cytochrome P450 1A2): > 50 µM
IC50 (Cytochrome P450 2A6): > 50 µM
IC50 (Cytochrome P450 2C8): > 50 µM
IC50 (Cytochrome P450 3A4): > 50 µM
IC50 (Cytochrome P450 2D6): 38 µM
clearance [2]: 40 mL/min/kg
Vd [3]: 6.5 L/kg
half-life [4]: 198 min
half-life [5]: 186 min
Cmax [6]: 245 ng/mL
half-life [7]: 234 min
bioavailability [8]: 91%
clearance [9]: 38 mL/min/kg
half-life [10]: 288 min
Cmax [11]: 77 ng/mL
bioavailability [12]: 38%
fraction unbound [13]: 0.22
fraction unbound [14]: 0.41
fraction unbound [15]: 0.31
fraction unbound [16]: 0.27
Cmax [17]: 309 ng/mL
solubility [18]: > 1000 µg/mL
SMILES: Cn1c(=O)c2c(cc(N3CCC[C@@](C)(N)C3)n2Cc2cc(F)ccc2C#N)n(C)c1=O
NOAEL at 336 h [19]: 60 mg/kg/day

Source: ChEMBL document CHEMBL1817578, “2-({6-[(3R)-3-amino-3-methylpiperidine-1-yl]-1,3-dimethyl-2,4-dioxo-1,2,3,4-tetrahydro-5H-pyrrolo[3,2-d]pyrimidine-5-yl}methyl)-4-fluorobenzonitrile (DSR-12727): a potent, orally active dipeptidyl peptidase IV inhibitor without mechanism-based inactivation of CYP3A” (Bioorg Med Chem, 2011)
